From ChEMBL document CHEMBL1649142, “Relationship between susceptibility to daptomycin in vitro and activity in vivo in a rabbit model of aortic valve endocarditis” (Antimicrob Agents Chemother, 2009)
Values after ≈ are worked out from the molar mass of the structure shown.

Tests used:
[1] = Cmax in New Zealand rabbit at 18 mg/kg/day, iv […] measured after 15 mins […] by HPLC; type: ADME, organism-based, Oryctolagus cuniculus; parameters: dose 18 mg/kg/day, route intravenous; details: in vivo
Outline: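 A single IV bolus (1 to 2 min, marginal ear vein) was given to healthy New Zealand White rabbits, three per group. Plasma was drawn from 0.25 to 6 h and assayed by validated HPLC. The reported value is the mean plasma concentration 15 min after the end of infusion, not a multi-day steady-state peak.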

[2] = Half life in New Zealand rabbit at 12 mg/kg/day, iv […] by HPLC; type: ADME, organism-based, Oryctolagus cuniculus; parameters: route intravenous; details: in vivo
Outline: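 Uninfected New Zealand White rabbits (n = 3 per group) were dosed once by IV bolus. Plasma was collected at 0.25, 0.5, 1, 2, 4 and 6 h and measured by validated HPLC. Half-life was obtained by noncompartmental analysis, with kel taken from the slope of the terminal log concentration-time curve.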

[3] = AUC in New Zealand rabbit at 12 mg/kg/day, iv for 4 days by HPLC; type: ADME, organism-based, Oryctolagus cuniculus; parameters: route intravenous; details: plasma
[4] = AUC in New Zealand rabbit at 18 mg/kg/day, iv for 4 days by HPLC; type: ADME, organism-based, Oryctolagus cuniculus; parameters: route intravenous; details: plasma
[5] = AUC in human at 6 mg/kg, iv by HPLC; type: ADME, organism-based; parameters: dose 6 mg/kg, route intravenous; details: plasma
[6] = AUC in human at 10 mg/kg, iv by HPLC; type: ADME, organism-based; parameters: dose 10 mg/kg, route intravenous; details: plasma
Staphylococcus aureus [7] = assay: Antimicrobial activity against rifampin-susceptible Staphylococcus aureus A by Etest
Staphylococcus aureus [8] = assay: Antimicrobial activity against rifampin-susceptible Staphylococcus aureus A by broth dilution method
Staphylococcus aureus [9] = assay: Antimicrobial activity against rifampin-resistant Staphylococcus aureus B; type: functional
Staphylococcus aureus [10] = assay: Antimicrobial activity against Staphylococcus aureus A0.5/B2.0 infected in New Zealand rabbit dual-infection aortic valve endocarditis model assessed as bacterial count in endocardial vegetation at 12 mg/kg/day, iv for 4 days (reference value: 7.8+/-0.4 log10 CFU/g); type: functional, Aorta
Staphylococcus aureus [11] = assay: Antimicrobial activity against Staphylococcus aureus A0.5/B2.0 infected in New Zealand rabbit dual-infection aortic valve endocarditis model assessed as bacterial count in spleen at 12 mg/kg/day, iv for 4 days (reference value: 6.0+/-0.3 log10 CFU/g); type: functional
Staphylococcus aureus [12] = assay: Antimicrobial activity against Staphylococcus aureus A0.5/B2.0 infected in New Zealand rabbit dual-infection aortic valve endocarditis model assessed as bacterial count in kidney at 12 mg/kg/day, iv for 4 days (reference value: 6.3+/-1.0 log10 CFU/g); type: functional
Staphylococcus aureus [13] = assay: Antimicrobial activity against Staphylococcus aureus A0.5/B2.0 infected in New Zealand rabbit dual-infection aortic valve endocarditis model assessed as bacterial count of strain A0.5 in endocardial vegetation at 12 mg/kg/day, iv for 4 days (reference value: 280 log10 CFU); type: functional, Aorta
Staphylococcus aureus [14] = assay: Antimicrobial activity against Staphylococcus aureus A0.5/B2.0 infected in New Zealand rabbit dual-infection aortic valve endocarditis model assessed as bacterial count of strain A0.5 in spleen at 12 mg/kg/day, iv for 4 days (reference value: 333 log10 CFU); type: functional
Staphylococcus aureus [15] = assay: Antimicrobial activity against Staphylococcus aureus A0.5/B2.0 infected in New Zealand rabbit dual-infection aortic valve endocarditis model assessed as bacterial count of strain B2.0 in endocardial vegetation at 12 mg/kg/day, iv for 4 days (reference value: 320 log10 CFU); type: functional, Aorta
Staphylococcus aureus [16] = assay: Antimicrobial activity against Staphylococcus aureus A0.5/B2.0 infected in New Zealand rabbit dual-infection aortic valve endocarditis model assessed as bacterial count of strain B2.0 in spleen at 12 mg/kg/day, iv for 4 days (reference value: 627 log10 CFU); type: functional
Staphylococcus aureus [17] = assay: Antimicrobial activity against Staphylococcus aureus A0.5 infected in New Zealand rabbit aortic valve endocarditis model assessed as bacterial count in endocardial vegetation at 12 mg/kg/day, iv for 4 days (reference value: 6.9+/-0.7 log10 CFU/g); type: functional
Staphylococcus aureus [18] = assay: Antimicrobial activity against Staphylococcus aureus A0.5 infected in New Zealand rabbit aortic valve endocarditis model assessed as bacterial count in endocardial vegetation at 18 mg/kg/day, iv for 4 days (reference value: 6.9+/-0.7 log10 CFU/g); type: functional
Staphylococcus aureus [19] = assay: Antimicrobial activity against Staphylococcus aureus A0.5 infected in New Zealand rabbit aortic valve endocarditis model assessed as bacterial count in spleen at 12 mg/kg/day, iv for 4 days (reference value: 6.1+/-0.2 log10 CFU/g); type: functional
Staphylococcus aureus [20] = assay: Antimicrobial activity against Staphylococcus aureus A0.5 infected in New Zealand rabbit aortic valve endocarditis model assessed as bacterial count in spleen at 18 mg/kg/day, iv for 4 days (reference value: 6.1+/-0.2 log10 CFU/g); type: functional
Staphylococcus aureus [21] = assay: Antimicrobial activity against Staphylococcus aureus A0.5 infected in New Zealand rabbit aortic valve endocarditis model assessed as bacterial count in spleen at 12 mg/kg/day, iv for 4 days (reference value: 5.7+/-0.7 log10 CFU/g); type: functional
Staphylococcus aureus [22] = assay: Antimicrobial activity against Staphylococcus aureus A0.5 infected in New Zealand rabbit aortic valve endocarditis model assessed as bacterial count in spleen at 18 mg/kg/day, iv for 4 days (reference value: 5.7+/-0.7 log10 CFU/g); type: functional
Staphylococcus aureus [23] = assay: Antimicrobial activity against Staphylococcus aureus B2.0 infected in New Zealand rabbit aortic valve endocarditis model assessed as bacterial count in endocardial vegetation at 12 mg/kg/day, iv for 4 days (reference value: 7.3+/-1.0 log10 CFU/g); type: functional, Aorta
Staphylococcus aureus [24] = assay: Antimicrobial activity against Staphylococcus aureus B2.0 infected in New Zealand rabbit aortic valve endocarditis model assessed as bacterial count in endocardial vegetation at 18 mg/kg/day, iv for 4 days (reference value: 7.3+/-1.0 log10 CFU/g); type: functional, Aorta
Staphylococcus aureus [25] = assay: Antimicrobial activity against Staphylococcus aureus B2.0 infected in New Zealand rabbit aortic valve endocarditis model assessed as bacterial count in spleen at 12 mg/kg/day, iv for 4 days (reference value: 5.4+/-0.2 log10 CFU/g); type: functional
Staphylococcus aureus [26] = assay: Antimicrobial activity against Staphylococcus aureus B2.0 infected in New Zealand rabbit aortic valve endocarditis model assessed as bacterial count in spleen at 18 mg/kg/day, iv for 4 days (reference value: 5.4+/-0.2 log10 CFU/g); type: functional
Staphylococcus aureus [27] = assay: Antimicrobial activity against Staphylococcus aureus B2.0 infected in New Zealand rabbit aortic valve endocarditis model assessed as bacterial count in kidney at 12 mg/kg/day, iv for 4 days (reference value: 5.1+/-0.6 log10 CFU/g); type: functional
Staphylococcus aureus [28] = assay: Antimicrobial activity against Staphylococcus aureus B2.0 infected in New Zealand rabbit aortic valve endocarditis model assessed as bacterial count in kidney at 18 mg/kg/day, iv for 4 days (reference value: 5.1+/-0.6 log10 CFU/g); type: functional

Compound `CCCCCCCCCC(=O)N[C@@H](Cc1c[nH]c2ccccc12)C(=O)N[C@H](CC(N)=O)C(=O)N[C@@H](CC(=O)O)C(=O)N[C@@H]1C(=O)NCC(=O)N[C@@H](CCCN)C(=O)N[C@@H](CC(=O)O)C(=O)N[C@H](C)C(=O)N[C@@H](CC(=O)O)C(=O)NCC(=O)N[C@H](CO)C(=O)N[C@@H]([C@H](C)CC(=O)O)C(=O)N[C@@H](CC(=O)c2ccccc2N)C(=O)O[C@@H]1C` has a Cmax [1] of 149 µg/mL, a half-life [2] of 5 h and an AUC at 96 h [3] of 719 µg·h/mL. The AUC at 96 h [4] was 965 µg·h/mL, the AUC [5] was 632 µg·h/mL and the AUC [6] was 1040 µg·h/mL. It also gave an MIC (Staphylococcus aureus [7]) of 0.5 µg/mL (≈ 0.309 µM), an MIC (Staphylococcus aureus [8]) of 0.5 µg/mL (≈ 0.309 µM) and an MIC (Staphylococcus aureus [9]) of 2 µg/mL (≈ 1.23 µM). For the same compound, the log10CFU/g (Staphylococcus aureus [10]) was 5.3, the log10CFU/g (Staphylococcus aureus [11]) was 2.3 and the log10CFU/g (Staphylococcus aureus [12]) was 1.7. The log10CFU/g (Staphylococcus aureus [13]) was 2.3, the log10CFU/g (Staphylococcus aureus [14]) was 1 and the log10CFU/g (Staphylococcus aureus [15]) was 1.7. It also gave a log10CFU/g (Staphylococcus aureus [16]) of 0, a log10CFU/g (Staphylococcus aureus [17]) of 0 and a log10CFU/g (Staphylococcus aureus [18]) of 0. The log10CFU/g (Staphylococcus aureus [19]) was 0, the log10CFU/g (Staphylococcus aureus [20]) was 0 and the log10CFU/g (Staphylococcus aureus [21]) was 0. For the same compound, the log10CFU/g (Staphylococcus aureus [22]) was 0, the log10CFU/g (Staphylococcus aureus [23]) was 6.3 and the log10CFU/g (Staphylococcus aureus [24]) was 4.4. The log10CFU/g (Staphylococcus aureus [25]) was 3.2, the log10CFU/g (Staphylococcus aureus [26]) was 2.3 and the log10CFU/g (Staphylococcus aureus [27]) was 2.1. It also gave a log10CFU/g (Staphylococcus aureus [28]) of 2.5.
